In brackets after ≈: the same amount, converted by molar mass. Non-standard residues stand in square brackets, D forms with d. Residues, ends and D or L forms follow the SMILES beside them. *: point of attachment. Decanoyl = CCCCCCCCCC(=O)*; Heptanoyl = CCCCCCC(=O)*; Dab = NCC[C@H](N)C(=O)O; Cbz = O=C(OCc1ccccc1)*; Bz = O=C(c1ccccc1)*
Tests used:
Acinetobacter baumannii [1] = test: Potentiation of rifampicin-mediated antibacterial activity against Acinetobacter baumannii ATCC 19606 assessed as rifampicin MIC at 2 ug/ml by checkerboard method (reference value: 16 ug/ml); assay type: functional; details: ATCC 19606 = CIP 70.34 = JCM 6841
Enterococcus faecium [2] = test: Antibacterial activity against Enterococcus faecium ATCC 19434 after 18 to 20 hrs by broth microdilution method; assay type: functional
Summary of the method: (§1)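 Broth microdilution in tryptic soy broth: 2-fold dilutions mixed 1:1 with ~1.5 × 10^5 CFU/mL inoculum, final 0.5–32 μg/mL; 37 °C, 18–20 h. MIC taken as lowest concentration giving no visible growth. At least three independent experiments, one replicate each.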

Klebsiella pneumoniae [3] = test: Potentiation of rifampicin-mediated antibacterial activity against Klebsiella pneumoniae ATCC 13883 assessed as decrease in rifampicin MIC at 2 ug/ml by checkerboard method relative to control; assay type: functional
Pseudomonas aeruginosa [4] = test: Antibacterial activity against Pseudomonas aeruginosa ATCC 27853 after 18 to 20 hrs by broth microdilution method; assay type: functional; summary of the method: as §1
Staphylococcus aureus [5] = test: Antibacterial activity against Staphylococcus aureus ATCC 29213 after 18 to 20 hrs by broth microdilution method; assay type: functional; summary of the method: as §1
Klebsiella pneumoniae [6] = test: Potentiation of rifampicin-mediated antibacterial activity against Klebsiella pneumoniae ATCC 13883 assessed as rifampicin MIC at 2 ug/ml by checkerboard method (reference value: 16 ug/ml); assay type: functional
Acinetobacter baumannii [7] = test: Potentiation of rifampicin-mediated antibacterial activity against Acinetobacter baumannii ATCC 19606 assessed as decrease in rifampicin MIC at 4 ug/ml by checkerboard method relative to control; assay type: functional, ATCC 19606 = CIP 70.34 = JCM 6841
Klebsiella pneumoniae [8] = test: Antibacterial activity against Klebsiella pneumoniae ATCC 13883 after 18 to 20 hrs by broth microdilution method; assay type: functional
Acinetobacter baumannii [9] = test: Antibacterial activity against Acinetobacter baumannii ATCC 19606 after 18 to 20 hrs by broth microdilution method; assay type: functional; details: ATCC 19606 = CIP 70.34 = JCM 6841
Escherichia coli [10] = test: Antibacterial activity against Escherichia coli ATCC 25922 after 18 to 20 hrs by broth microdilution method; assay type: functional; summary of the method: as §1
Staphylococcus aureus [11] = test: Antibacterial activity against methicillin-resistant Staphylococcus aureus ATCC 43300 after 18 to 20 hrs by broth microdilution method; assay type: functional
Summary of the method: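 Broth microdilution in tryptic soy broth: 2-fold dilutions mixed 1:1 with ~1.5 × 10^5 CFU/mL bacterial suspension in TSB, final 0.5–32 μg/mL, 37 °C for 18–20 h. MIC = lowest concentration with no visible growth. At least three independent experiments, one replicate each.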

Staphylococcus aureus [12] = test: Bactericidal activity against methicillin-resistant Staphylococcus aureus ATCC 43300; assay type: functional; details: read-out: MBC99.9
Summary of the method: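 MBC taken at the end of the MIC test: 50 μL from each well without visible growth plated on tryptic soy agar. MBC = lowest concentration giving ≥99.9% reduction in viable cells relative to the initial inoculum. Three independent experiments, one replicate each.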

Escherichia coli [13] = test: Antibacterial activity against Escherichia coli ATCC 25922 after 18 to 20 hrs in presence of 95% serum by broth microdilution method; assay type: functional
Summary of the method: (§2)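 Same microdilution with human serum as medium: compound 2-fold diluted in 100% serum, mixed 1:1 with 90% serum holding ~1.5 × 10^5 CFU/mL, giving 95% serum and final 0.5–64 μg/mL. MIC read as no visible growth after incubation as for the broth test.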

Pseudomonas aeruginosa [14] = test: Bactericidal activity against Pseudomonas aeruginosa ATCC 27853; assay type: functional; details: read-out: MBC99.9
Summary of the method: (§3)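 MBC from MIC plates at end point: 50 μL from each well with no visible growth plated on tryptic soy agar and counted. MBC taken as lowest concentration giving ≥99.9% fall in viable count relative to initial inoculum. Three independent experiments, one replicate each.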

Enterococcus faecium [15] = test: Bactericidal activity against Enterococcus faecium ATCC 19434; assay type: functional; details: read-out: MBC99.9; summary of the method: as §3
Escherichia coli [16] = test: Bactericidal activity against Escherichia coli ATCC 25922; assay type: functional; details: read-out: MBC99.9; summary of the method: as §3
Klebsiella pneumoniae [17] = test: Bactericidal activity against Klebsiella pneumoniae ATCC 13883; assay type: functional; details: read-out: MBC99.9; summary of the method: as §3
Staphylococcus aureus [18] = test: Bactericidal activity against Staphylococcus aureus ATCC 29213; assay type: functional; details: read-out: MBC99.9; summary of the method: as §3
Acinetobacter baumannii [19] = test: Bactericidal activity against Acinetobacter baumannii ATCC 19606; assay type: functional; details: ATCC 19606 = CIP 70.34 = JCM 6841, read-out: MBC99.9; summary of the method: as §3
Staphylococcus aureus [20] = test: Antibacterial activity against Staphylococcus aureus ATCC 29213 after 18 to 20 hrs in presence of 95% serum by broth microdilution method; assay type: functional; summary of the method: as §2

SMILES | MIC (Acinetobacter baumannii [1]) [µg/mL] | MIC (Enterococcus faecium [2]) [µg/mL] | fold change (FC) (Klebsiella pneumoniae [3]) | MIC (Pseudomonas aeruginosa [4]) [µg/mL] | MIC (Staphylococcus aureus [5]) [µg/mL] | MIC (Klebsiella pneumoniae [6]) [µg/mL] | fold change (FC) (Acinetobacter baumannii [7]) | MIC (Klebsiella pneumoniae [8]) [µg/mL] | MIC (Acinetobacter baumannii [9]) [µg/mL] | MIC (Escherichia coli [10]) [µg/mL] | MIC (Staphylococcus aureus [11]) [µg/mL] | MBC (Staphylococcus aureus [12]) [µg/mL] | MIC (Escherichia coli [13]) [µg/mL] | MBC (Pseudomonas aeruginosa [14]) [µg/mL] | MBC (Enterococcus faecium [15]) [µg/mL] | MBC (Escherichia coli [16]) [µg/mL] | MBC (Klebsiella pneumoniae [17]) [µg/mL] | MBC (Staphylococcus aureus [18]) [µg/mL] | MBC (Acinetobacter baumannii [19]) [µg/mL] | MIC (Staphylococcus aureus [20]) [µg/mL]
CCCCCCCC(=O)N[C@H](CCCN)C(=O)N[C@H](C(=O)N[C@@H](CCCN)C(=O)N[C@@H](Cc1ccccc1)C(=O)N[C@@H](CC(C)C)C(=O)N[C@@H](CCCN)C(=O)N[C@H](C(=O)N[C@@H](CC(C)C)C(=O)N[C@@H](CO)C(N)=O)C(C)C)[C@@H](C)CC | 0.0625 | > 32 | 1024 - 2048 | 16 (≈ 13.8 µM) | > 32 | 0.0313 to 0.0625 | 512 - 1024 | > 32 | 32 (≈ 27.6 µM) | 32 (≈ 27.6 µM) | 32 (≈ 27.6 µM) | – | – | – | – | – | – | – | – | –
CC[C@H](C)[C@H](NC(=O)[C@H](CCN)NC(=O)c1ccccc1)C(=O)N[C@@H](CCN)C(=O)N[C@H](Cc1ccccc1)C(=O)N[C@@H](CC(C)C)C(=O)N[C@@H](CCN)C(=O)N[C@@H](C(=O)N[C@@H](CC(C)C)C(=O)N[C@@H](CO)C(N)=O)C(C)C (Bz-[Dab]I[Dab][dF]L[Dab][dV]LS-NH2) | 0.0312 | > 32 | 4096 - 8192 | 8 to 32 (≈ 7.31 to 29.2 µM) | > 32 | 0.0078 | 2048 - 4096 | > 32 | > 32 | 16 to 32 (≈ 14.6 to 29.2 µM) | > 32 | – | – | – | – | – | – | – | – | –
CC[C@H](C)[C@H](NC(=O)[C@H](CCN)NC(=O)OCc1ccccc1)C(=O)N[C@@H](CCN)C(=O)N[C@H](Cc1ccccc1)C(=O)N[C@@H](CC(C)C)C(=O)N[C@@H](CCN)C(=O)N[C@@H](C(=O)N[C@@H](CC(C)C)C(=O)N[C@@H](CO)C(N)=O)C(C)C (Cbz-[Dab]I[Dab][dF]L[Dab][dV]LS-NH2) | 0.0019 to 0.0039 | > 32 | 4096 - 8192 | 16 (≈ 14.2 µM) | > 32 | 0.0039 | >=8192 | > 32 | 16 (≈ 14.2 µM) | 8 to 16 (≈ 7.11 to 14.2 µM) | > 32 | – | – | – | – | – | – | – | – | –
CCCCCCCCCC(=O)N[C@@H](CCN)C(=O)N[C@H](C(=O)N[C@H](C(=O)N[C@H](CC(C)C)C(=O)N[C@@H](CC(C)C)C(=O)N[C@@H](CCN)C(=O)N[C@@H](C(=O)N[C@@H](CC(C)C)C(=O)N[C@@H](CO)C(N)=O)C(C)C)[C@@H](C)O)[C@@H](C)CC (Decanoyl-[Dab]IT[dL]L[Dab][dV]LS-NH2) | > 0.125 | ≥ 32 | <8 | > 32 | > 32 | > 0.125 | <128 | > 32 | > 32 | > 32 | > 32 | – | – | – | – | – | – | – | – | –
CCCCCCC(=O)N[C@@H](CCN)C(=O)N[C@@H](Cc1ccccc1)C(=O)N[C@@H](CCN)C(=O)N[C@H](Cc1ccccc1)C(=O)N[C@@H](CC(C)C)C(=O)N[C@@H](CCN)C(=O)N[C@H](CC(C)C)C(=O)N[C@@H](CC(C)C)C(=O)N[C@@H](CO)C(N)=O (Heptanoyl-[Dab]F[Dab][dF]L[Dab][dL]LS-NH2) | – | 16 (≈ 13.9 µM) | – | 2 to 4 (≈ 1.74 to 3.48 µM) | 16 to 32 (≈ 13.9 to 27.8 µM) | – | – | 4 (≈ 3.48 µM) | 8 (≈ 6.95 µM) | 1 to 4 (≈ 0.869 to 3.48 µM) | 16 to 32 (≈ 13.9 to 27.8 µM) | 32 (≈ 27.8 µM) | 32 | 8 to 16 (≈ 6.95 to 13.9 µM) | 32 (≈ 27.8 µM) | 32 (≈ 27.8 µM) | 8 (≈ 6.95 µM) | 16 to 32 (≈ 13.9 to 27.8 µM) | 8 (≈ 6.95 µM) | 64

Source: ChEMBL document CHEMBL4052819 (2017)
